Data from ChEMBL document CHEMBL3853270, “Influence of Birch Bark Triterpenes on Keratinocytes and Fibroblasts from Diabetic and Nondiabetic Donors” (2016).
The source made the active and inactive calls. The calls are words filed in the database; no cut-off is given here.

What was measured:
[1] = Effect on wound healing activity in diabetic adult human primary fibroblasts assessed as upregulation of soluble ICAM1 protein levels at 1.96 uM after 24 hrs by bead-based suspension array analysis; type: functional; conditions: Fibroblast
[2] = system: Fibroblast; assay: Effect on growth factor related gene expression in non-diabetic young human primary fibroblasts assessed as GDF15 mRNA levels at 1.96 uM after 6 hrs by qPCR analysis; type: functional
Summary of the method: (§1)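 Primary human dermal fibroblasts (young or adult nondiabetic, adult diabetic donor) were treated for 6 h against a 0.1% DMSO solvent control. RNA from 320 000 cells per sample was measured by Fluidigm Biomark high-throughput qPCR. Values are fold change relative to solvent control, from four independent experiments, with SD. One-way ANOVA with Bonferroni post-test was applied.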

[3] = Effect on wound healing activity in non-diabetic adult human primary keratinocytes assessed as upregulation of TNFalpha protein levels at 1.96 uM after 24 hrs by bead-based suspension array analysis; type: functional; conditions: Keratinocyte
[4] = Effect on wound healing activity in non-diabetic adult human primary keratinocytes assessed as upregulation of MIF protein levels at 1.96 uM after 24 hrs by bead-based suspension array analysis; type: functional; conditions: Keratinocyte
[5] = Upregulation of wound healing activity related soluble ICAM1 protein levels in non-diabetic adult human primary keratinocytes at 1.96 uM after 24 hrs by bead-based suspension array analysis; type: functional; conditions: Keratinocyte
[6] = system: Keratinocyte; assay: Effect on pro-inflammatory related gene expression in non-diabetic young human primary keratinocytes assessed as TNF mRNA levels at 1.96 uM after 6 hrs by qPCR analysis; type: functional
[7] = system: Keratinocyte; assay: Effect on antiinflammatory related gene expression in non-diabetic young human primary keratinocytes assessed as NFKBIA mRNA levels at 9.81 uM after 6 hrs by qPCR analysis; type: functional
[8] = system: Keratinocyte; assay: Effect on chemokines related gene expression in non-diabetic young human primary keratinocytes assessed as CXCL10 mRNA levels at 9.81 uM after 6 hrs by qPCR analysis; type: functional
Summary of the method: (§2)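 Primary human keratinocytes (nondiabetic young or adult, diabetic adult donors) were exposed to compound for 6 h, with 0.1% DMSO as solvent control. Total RNA came from 400 000 cells per sample and was assayed on a Fluidigm Biomark high-throughput qPCR chip. Results are fold change vs solvent control, from 2−4 independent experiments on two donors per group, with SD. Groups were compared by one-way ANOVA with Bonferroni post-test.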

[9] = system: Keratinocyte; assay: Effect on ECM related gene expression in diabetic adult human primary keratinocytes assessed as FBN1 mRNA levels at 9.81 uM after 6 hrs by qPCR analysis; type: functional
Summary of the method: (§3)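 Primary keratinocytes from nondiabetic young and adult and diabetic adult donors; 400 000 cells per sample, 6 h exposure at 1.96 or 9.81 μM. RNA extracted and read on a high-throughput qPCR chip. Results are fold change versus 0.1% DMSO solvent control from 5−7 independent experiments over two donors per group, SD, one-way ANOVA with Bonferroni post-test.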

[10] = system: Keratinocyte; assay: Effect on antiinflammatory related gene expression in diabetic adult human primary keratinocytes assessed as NFKBIA mRNA levels at 1.96 uM after 6 hrs by qPCR analysis; type: functional; summary of the method: as §3
[11] = system: Keratinocyte; assay: Effect on pro-inflammatory related gene expression in non-diabetic adult human primary keratinocytes assessed as IL1R1 mRNA levels at 9.81 uM after 6 hrs by qPCR analysis; type: functional
[12] = system: Fibroblast; assay: Effect on adhesion molecules related gene expression in diabetic adult human primary fibroblasts assessed as ICAM1 mRNA levels at 9.81 uM after 6 hrs by qPCR analysis; type: functional
Summary of the method: (§4)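 Dermal fibroblasts from nondiabetic adult and diabetic adult donors, exposed for 6 h at 1.96 or 9.81 μM. ICAM-1 and VCAM-1 mRNA measured by standard qRT-PCR, n = 3. Fold change versus 0.1% DMSO control, SD, one-way ANOVA with Bonferroni post-test.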

[13] = system: Fibroblast; assay: Effect on pro-inflammatory related gene expression in non-diabetic young human primary fibroblasts assessed as IL1B mRNA levels at 9.81 uM after 6 hrs by qPCR analysis; type: functional
[14] = system: Keratinocyte; assay: Effect on MMP1 mRNA expression levels in non-diabetic young human primary keratinocytes at 9.81 uM after 6 hrs by qPCR analysis; type: functional; summary of the method: as §3
[15] = system: Fibroblast; assay: Effect on pro-inflammatory related gene expression in diabetic adult human primary fibroblasts assessed as IL6 mRNA levels at 9.81 uM after 6 hrs by qPCR analysis; type: functional; summary of the method: as §1
[16] = Effect on wound healing activity in non-diabetic adult human primary fibroblasts assessed as upregulation of soluble TNFR1 protein levels at 1.96 uM after 24 hrs by bead-based suspension array analysis; type: functional; conditions: Fibroblast
[17] = system: Keratinocyte; assay: Effect on growth factor related gene expression in non-diabetic adult human primary keratinocytes assessed as VEGFA mRNA levels at 9.81 uM after 6 hrs by qPCR analysis; type: functional; summary of the method: as §2
[18] = system: Fibroblast; assay: Effect on antioxidant related gene expression in non-diabetic adult human primary fibroblasts assessed as SOD2 mRNA levels at 9.81 uM after 6 hrs by qPCR analysis; type: functional
[19] = system: Keratinocyte; assay: Effect on cellular connection related gene expression in diabetic adult human primary keratinocytes assessed as GJB2 mRNA levels at 1.96 uM after 6 hrs by qPCR analysis; type: functional
[20] = system: Keratinocyte; assay: Effect on growth factor related gene expression in non-diabetic adult human primary keratinocytes assessed as GDF15 mRNA levels at 9.81 uM after 6 hrs by qPCR analysis; type: functional; summary of the method: as §2
[21] = system: Keratinocyte; assay: Effect on pro-inflammatory related gene expression in diabetic adult human primary keratinocytes assessed as IL1R1 mRNA levels at 1.96 uM after 6 hrs by qPCR analysis; type: functional
[22] = biological target: Ras-related C3 botulinum toxin substrate 1 (Homo sapiens) (UniProt P63000); assay: Activation of Rac1 in human diabetic primary keratinocytes at 10 nM after 20 mins by immunoblot method
Summary of the method: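 Primary keratinocytes from a diabetic adult donor (NHK-d), exposed 20 min. Lysed in glycerol/Tris pH 7.4/NaCl/NP-40/MgCl2/PMSF buffer and cleared at 4 °C. Supernatant incubated 1 h at 4 °C with glutathione-sepharose beads carrying GST-PAK to pull down active GTP-bound Rac1. Blotted on a 13% gel, probed with anti-Rac1 (1:2.000) and detected by ECL; total Rac1 also measured. CNF1 (2 nM) positive control, n = 3.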

[23] = system: Fibroblast; assay: Effect on chemokines related gene expression in non-diabetic young human primary fibroblasts assessed as CCL2 mRNA levels at 1.96 uM after 6 hrs by qPCR analysis; type: functional
[24] = system: Keratinocyte; assay: Effect on pro-inflammatory related gene expression in non-diabetic adult human primary keratinocytes assessed as TNF mRNA levels at 1.96 uM after 6 hrs by qPCR analysis; type: functional
[25] = system: Fibroblast; assay: Effect on pro-inflammatory related gene expression in non-diabetic young human primary fibroblasts assessed as IL1R1 mRNA levels at 1.96 uM after 6 hrs by qPCR analysis; type: functional
[26] = system: Fibroblast; assay: Effect on adhesion molecules related gene expression in non-diabetic adult human primary fibroblasts assessed as VCAM1 mRNA levels at 9.81 uM after 6 hrs by qPCR analysis; type: functional; summary of the method: as §4
[27] = system: Fibroblast; assay: Effect on chemokines related gene expression in non-diabetic adult human primary fibroblasts assessed as WDR26 mRNA levels at 9.81 uM after 6 hrs by qPCR analysis; type: functional
[28] = system: Keratinocyte; assay: Effect on antioxidant related gene expression in non-diabetic adult human primary keratinocytes assessed as SOD2 mRNA levels at 1.96 uM after 6 hrs by qPCR analysis; type: functional

C=C(C)[C@@H]1CC[C@]2(CO)CC[C@]3(C)[C@H](CC[C@@H]4[C@@]5(C)CC[C@H](O)C(C)(C)[C@@H]5CC[C@]43C)[C@@H]12 [BETULIN]
Activity [1]: Active
fold change (FC) [2]: 3.7
Activity [3]: Active
Activity [4]: Active
Activity [5]: Active
fold change (FC) [6]: 4.5
fold change (FC) [7]: 1.6
fold change (FC) [8]: 1.7
fold change (FC) [9]: 2.5
fold change (FC) [10]: 1.2
fold change (FC) [11]: 0.9
fold change (FC) [12]: 2.3
fold change (FC) [13]: 5.7
fold change (FC) [14]: 1
fold change (FC) [15]: 5.3
Activity [16]: Active
fold change (FC) [17]: 1.7
fold change (FC) [18]: 18
fold change (FC) [19]: 0.9
fold change (FC) [20]: 1
fold change (FC) [21]: 0.8
Activity [22]: Active
fold change (FC) [23]: 4.3
fold change (FC) [24]: 3.8
fold change (FC) [25]: 3.7
fold change (FC) [26]: 53.7
fold change (FC) [27]: 1.3
fold change (FC) [28]: 1.3
